Active and inactive are the calls of the source. No cut-off for these calls is given here.
Assays:
[1] = Induction of self-assembly of the compound in DMSO at 1 uM by fluorescence spectroscopic analysis; assay type: physicochemical
Procedure, shortened: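 Self-assembly of NBD-labelled peptide (1 μM) in 1:1 DMSO/MES (25 mM, pH 6.6) was followed as fluorescence decrease over time.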

[2] = Cellular uptake in intracellular vesicle of rat L6 cells at 10 uM after 4 hrs by WGA/Hoechst staining-based confocal fluorescent microscopic analysis; assay type: ADME, cell-based; settings: l6, 4 h
Procedure, shortened: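 Live L6 myotubes on glass-bottom dishes were given NBD-labelled peptide (10 μM) for 4 h in medium with 1% FBS, then washed. Nuclei were stained with Hoechst and membranes with Alexa Fluor-WGA. Imaging was by confocal microscopy at 37 °C.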

[3] = Antioxidant activity assessed as inhibition of H2O2-induced ROS production by DCFH assay; assay type: functional
Procedure, shortened: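 DCFH oxidation assay: H2O2 (0.5 mM) was incubated with DCFH with or without the test agent, and the DCF formed was read fluorometrically. Free His and Trolox served as controls.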

[4] = system: L6; assay: Effect on total GLUT1 level in rat L6 cells at 2 mM after 30 mins by Western blotting analysis; assay type: functional, cell-based
[5] = system: L6; assay: Effect on human myc epitope-tagged total GLUT4 level overexpressed in rat L6 cells at 2 mM after 30 mins by Western blotting analysis; assay type: functional, cell-based
Procedure, shortened: (§1)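 Whole-cell lysates of GLUT1myc- or GLUT4myc-overexpressing L6 myotubes were made after the same treatments as in the surface assay. Western blots were run for total transporter content.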

[6] = system: L6; assay: Antihyperglycemic activity in rat L6 cells assessed as increase in [3H]dGlc uptake at 25 uM after 30 mins by liquid scintillation counting analysis; assay type: functional, cell-based
[7] = system: L6; assay: Antiapoptotic activity in rat L6 cells assessed as suppression of 23.5 mM D-glucose-induced JNK-46 phosphorylation at 2 mM after 30 mins by Western blot analysis; assay type: functional, cell-based
[8] = system: L6; assay: Effect on human myc epitope-tagged total GLUT1 level overexpressed in rat L6 cells at 2 mM after 30 mins by Western blotting analysis; assay type: functional, cell-based; procedure, shortened: as §1
[9] = target: T1, Solute carrier family 2, facilitated glucose transporter member 1 (Homo sapiens) (UniProt P11166); assay: Induction of human myc epitope-tagged GLUT1 translocation to plasma membrane overexpressed in rat L6 cells at 2 mM after 30 mins by immunocolorimetric analysis in presence of 23.5 mM D-glucose; assay type: cell-based
T1 sequence (whole entry): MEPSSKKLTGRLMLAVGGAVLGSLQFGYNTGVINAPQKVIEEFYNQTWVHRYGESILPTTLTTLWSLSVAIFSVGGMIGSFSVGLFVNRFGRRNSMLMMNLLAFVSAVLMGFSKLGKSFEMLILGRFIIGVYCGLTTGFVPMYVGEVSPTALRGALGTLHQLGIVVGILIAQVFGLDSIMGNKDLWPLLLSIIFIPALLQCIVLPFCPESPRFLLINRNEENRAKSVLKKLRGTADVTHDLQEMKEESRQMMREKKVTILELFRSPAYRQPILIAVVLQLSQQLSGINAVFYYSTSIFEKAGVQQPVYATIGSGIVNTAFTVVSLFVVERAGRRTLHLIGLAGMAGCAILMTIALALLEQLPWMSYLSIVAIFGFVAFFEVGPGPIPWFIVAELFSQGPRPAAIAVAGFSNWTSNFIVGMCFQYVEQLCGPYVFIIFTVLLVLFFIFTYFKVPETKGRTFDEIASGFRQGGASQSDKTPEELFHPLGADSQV
Procedure, shortened: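 L6 myotubes overexpressing GLUT1myc or GLUT4myc were held 9 h in serum-free αMEM with 0.5% BSA and 23.5 mM glucose. They received peptide (25 μM) or 0.1% DMSO over the last 8 h, and insulin (100 nM) or ALA (2 mM) over the last 30 min. Live cells were labelled with anti-c-Myc (1:200) and fixed in 3% formaldehyde. HRP anti-rabbit IgG (1:2000) and OPD were added, and absorbance was read at 492 nm.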

[10] = system: L6; assay: Cytoprotective activity in rat L6 cells assessed as increase in glucose oxidase-reduced cell survival at 2 mM incubated for 30 mins prior to glucose oxidase challenge measured after 5 hrs by MTT assay in presence of 23.5 mM D-glucose; assay type: functional, cell-based
Procedure, shortened: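 L6 myotubes were kept 7 days in 23.5 mM glucose. They were pretreated with peptide (25 μM, 12 h) or ALA (2 mM, 30 min), vehicle 0.1% DMSO, at 37 °C. Glucose oxidase (50 mU mL−1) was then added for 5 h to generate H2O2. Viability was read by MTT.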

[11] = system: L6; assay: Antioxidant activity in rat L6 cells assessed as trolox equivalents of ABTS free radical scavenging activity at 2 mM after 2 hrs by ELISA reader analysis in presence of 23.5 mM D-glucose; assay type: functional, cell-based
Procedure, shortened: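 L6 myotubes in αMEM with 2% FCS and 5.5 or 23.5 mM glucose were treated with peptide (25 μM, 12 h) or ALA (2 mM, 2 h), vehicle 0.1% DMSO. Cells were lysed (Tris pH 7.5, NaCl, NP-40) through three freeze-thaw cycles and centrifuged. Lysates were assayed for metmyoglobin/H2O2-driven ABTS•+ formation. Results are Trolox equivalents per mg protein from a Trolox standard curve, with protein by Bradford.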

[12] = system: L6; assay: Antiapoptotic activity in rat L6 cells assessed as suppression of 23.5 mM D-glucose-induced JNK-54 phosphorylation at 2 mM after 30 mins by Western blot analysis; assay type: functional, cell-based
[13] = system: L6; assay: Effect on total GLUT4 level in rat L6 cells at 2 mM after 30 mins by Western blotting analysis; assay type: functional, cell-based
[14] = system: L6; assay: Antihyperglycemic activity in rat L6 cells assessed as increase in [3H]dGlc uptake at 2 mM after 30 mins by liquid scintillation counting analysis; assay type: functional, cell-based
Procedure, shortened: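 Differentiated L6 myotubes were preincubated 24 h in αMEM with 2% FCS and 5.5 or 23.5 mM D-glucose, then switched to FCS-free medium with 0.5% BSA 4 h before the assay. Peptide was given for 12 h or ALA for 30 min, vehicle 0.1% DMSO. After PBS rinses, cells took up 0.1 mM dGlc plus [3H]dGlc (1.3 μCi mL−1) for 5 min at room temperature. Cells were lysed in 0.1% SDS and counted by scintillation. Uptake is expressed as % of the DMSO basal rate.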

[15] = Potency index, ratio of Histidine EC50 to compound EC50 for inhibition of H2O2-induced ROS production; assay type: functional

Activity [1] | Drug uptake [2] | EC50 [3] [nM] | Activity [9] | SMILES | Activity [4] | Activity [5] | Activity [6] | Activity [7] | Activity [8] | Activity [10] | Activity [11] | Activity [12] | Activity [13] | Activity [14] | Ratio EC50 [15]
Active | Active | 300 |  | O=C1N[C@H](CCCCNc2ccc([N+](=O)[O-])c3nonc23)C(=O)N[C@@H](Cc2c[nH]cn2)C(=O)N[C@H](Cc2c[nH]c3ccccc23)C(=O)N[C@@H](Cc2c[nH]c3ccccc23)C(=O)N[C@H](Cc2c[nH]cn2)C(=O)N[C@@H](Cc2c[nH]cn2)C(=O)N[C@H](Cc2c[nH]cn2)C(=O)N[C@H]1Cc1c[nH]cn1 |  |  |  |  |  |  |  |  |  |  | 
 |  |  | Active | O=C(O)CCCCC1CCSS1 (stereo unspecified) | inactive | inactive | inactive | Active | inactive | Active | Active | Active | inactive | Active | 
 |  | 200 |  | NCCCC[C@H]1NC(=O)[C@H](Cc2c[nH]cn2)NC(=O)[C@@H](Cc2c[nH]c3ccccc23)NC(=O)[C@H](Cc2c[nH]c3ccccc23)NC(=O)[C@@H](Cc2c[nH]cn2)NC(=O)[C@H](Cc2c[nH]cn2)NC(=O)[C@@H](Cc2c[nH]cn2)NC(=O)[C@H](CO)NC1=O |  |  |  |  |  |  |  |  |  |  | 30
